Holding throughout (assay type): functional
The test system of test [1] is WiDr. As to the kind of experiment: Antiproliferative activity against human WiDr cells assessed as growth inhibition after 48 hrs by SRB assay. A digest of the protocol: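 WiDr cells seeded at 20,000 cells/well after trypsinization into antibiotic-containing medium (trypan blue viability >97%). Culture at 37 °C, 5% CO₂ with foetal calf serum and 2 mM L-glutamine. Exposure to triplicate compound dilutions from DMSO stocks (0.25% v/v DMSO control) started day 1, lasting 48 h. Fixed with ice-cold 50% TCA, 60 min at 4 °C, then SRB, OD 492 nm background-subtracted.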

Test [2] has as its system HeLa. As to the kind of experiment: Antiproliferative activity against human HeLa cells assessed as growth inhibition after 48 hrs by SRB assay. A digest of the protocol: (§1)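 Cells maintained at 37 °C, 5% CO₂ in medium with foetal calf serum and 2 mM L-glutamine. Trypsinized into antibiotic medium, >97% viable by trypan blue, plated at 10,000 cells/well. Triplicate dilutions from DMSO stocks (0.25% v/v DMSO control) added on day 1 for 48 h. TCA fixation (50%, 4 °C, 60 min), SRB stain, OD 492 nm corrected for medium-only blank.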

Test [3] deals with A549. As to the kind of experiment: Antiproliferative activity against human A549 cells assessed as growth inhibition after 48 hrs by SRB assay. The following applies: A549, 48 h. A digest of the protocol: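 Cells kept in medium with foetal calf serum and 2 mM L-glutamine at 37 °C, 5% CO₂. Trypsinized, resuspended in penicillin/streptomycin medium, >97% trypan blue viability, seeded at 10,000 cells/well. Compounds from DMSO stocks (0.25% v/v DMSO control), triplicate dilutions, added day 1 for 48 h. Fixed with cold 50% TCA for 60 min at 4 °C, then SRB staining, OD 492 nm, background corrected.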

Test [4] is described as follows: Antiproliferative activity against human HBL100 cells assessed as growth inhibition after 48 hrs by SRB assay. The following applies: HBL-100, 48 h. A digest of the protocol:
as §1

Test [5] has as its system T47D. As to the kind of experiment: Antiproliferative activity against human T47D cells assessed as growth inhibition after 48 hrs by SRB assay. A digest of the protocol:
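T-47D cells grown at 37 °C, 5% CO₂ in serum- and 2 mM L-glutamine-containing medium. Trypsinized, viability >97% by trypan blue, seeded at 15,000 cells/well. Compounds added day 1 in triplicate dilutions (DMSO vehicle 0.25% v/v as control) for 48 h. Cold 50% TCA fixation 60 min at 4 °C, SRB read at 492 nm with blank correction.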

Test [6] deals with SW1573. As to the kind of experiment: Antiproliferative activity against human SW1573 cells assessed as growth inhibition after 48 hrs by SRB assay. Particulars: SW1573, 48 h. A digest of the protocol: as §1

As to `COC(=O)[C@@]1(C)CC[C@@H]2C3=C1CC[C@@H](C)[C@]3(C)C[C@@H]1c3cc(Br)ccc3N[C@H]21`, the GI50 in test [1] amounted to 55 µM; in test [2] it was 25 µM; in test [3], 40 µM; in test [4], 34 µM; in test [5] it was 31 µM; in test [6], 45 µM.
With `COC(=O)[C@@]1(C)CCC=C2[C@@H]1CC[C@@H](C)[C@]2(C)Cc1c[nH]c2ccc(C)cc12`, the GI50 is 22 µM in test [1]; 14 µM in test [2]; 17 µM in test [3]; 18 µM in test [4]; 20 µM in test [5]; 15 µM in test [6].
As to `COC(=O)[C@@]1(C)CCC=C2[C@@H]1CC[C@@H](C)[C@]2(C)Cc1c[nH]c2ccc(Cl)cc12`, the GI50 in test [1] came out at 20 µM; in test [2] it was 11 µM; in test [3] it was 16 µM; in test [4], 17 µM; in test [5] it was 17 µM; in test [6] it was 11 µM.
Consider `COC(=O)[C@@]1(C)CCC=C2[C@@H]1CC[C@@H](C)[C@]2(C)Cc1c[nH]c2c(C)cccc12`, for which the GI50 in test [1] stood at 26 µM; in test [2] it was 4.9 µM; in test [3], 11 µM; in test [4], 8 µM; in test [5], 18 µM; in test [6], 7.8 µM.
Take `COC(=O)[C@@]1(C)CCC=C2[C@@H]1CC[C@@H](C)[C@]2(C)Cc1c[nH]c2c(Br)cccc12`: the 50% growth inhibitory concentration (GI50) in test [1] was determined as 32 µM; in test [2], 13 µM; in test [3] it was 22 µM; in test [4] it was 18 µM; in test [5] it was 24 µM; in test [6], 14 µM.
Consider `COC(=O)[C@@]1(C)CCC=C2[C@@H]1CC[C@@H](C)[C@]2(C)Cc1c[nH]c2c(Cl)cccc12`, for which the GI50 came out at 31 µM in test [1]; 14 µM in test [2]; 22 µM in test [3]; 19 µM in test [4]; 24 µM in test [5]; 14 µM in test [6].
Consider `COC(=O)[C@@]1(C)CCC=C2[C@@H]1CC[C@@H](C)[C@]2(C)Cc1c(C)[nH]c2ccc(C)cc12`, for which the GI50 in test [1] was found to be 28 µM; in test [2], 17 µM; in test [3] it was 26 µM; in test [4], 25 µM; in test [5], 31 µM; in test [6] it was 18 µM.
Take `COC(=O)[C@@]1(C)CCC=C2[C@@H]1CC[C@@H](C)[C@]2(C)Cc1c(C)[nH]c2ccc(C(F)(F)F)cc12`: the GI50 amounted to 21 µM in test [1]; 12 µM in test [2]; 17 µM in test [3]; 16 µM in test [4]; 21 µM in test [5]; 15 µM in test [6].
For `COC(=O)[C@@]1(C)CCC=C2[C@@H]1CC[C@@H](C)[C@]2(C)Cc1c(C)[nH]c2c(C)cccc12`, the GI50 in test [1] was 21 µM; in test [2], 14 µM; in test [3] it was 14 µM; in test [4] it was 16 µM; in test [5], 19 µM; in test [6], 15 µM.
Regarding `COC(=O)[C@@]1(C)CCC=C2[C@@H]1CC[C@@H](C)[C@]2(C)Cc1c(C)[nH]c2c(Br)cccc12`, the GI50 in test [1] is 38 µM; in test [2] it was 22 µM; in test [3], 27 µM; in test [4] it was 27 µM; in test [5], 31 µM; in test [6], 25 µM.
As for `COC(=O)[C@@]1(C)CCC=C2[C@@H]1CC[C@@H](C)[C@]2(C)Cc1c(C)[nH]c2c(Cl)cccc12`, the GI50 in test [1] turned out to be 29 µM; in test [2], 17 µM; in test [3], 20 µM; in test [4] it was 22 µM; in test [5], 27 µM; in test [6], 19 µM.
For `COC(=O)[C@@]1(C)CCC=C2[C@@H]1CC[C@@H](C)[C@]2(C)Cc1c(/C=C/[N+](=O)[O-])[nH]c2ccccc12`, the GI50 was found to be 21 µM in test [1]; 6.9 µM in test [2]; 13 µM in test [3]; 16 µM in test [4]; 15 µM in test [5]; 13 µM in test [6].
For `COC(=O)[C@@]1(C)CCC=C2[C@@H]1CC[C@@H](C)[C@]2(C)Cc1c(C)n(C(c2ccccc2)c2ccccc2)c2ccc(Cl)cc12`, the 50% growth inhibitory concentration (GI50) in test [1], in test [2], in test [3], in test [4], in test [5] and in test [6] was above 100 µM in each case.
For the compound `COC(=O)[C@@]1(C)CC[C@@H]2C3=C1CC[C@@H](C)[C@]3(C)C[C@@H]1c3ccccc3N[C@H]21`, the GI50 in test [1] amounted to 50 µM; in test [2], 19 µM; in test [3], 39 µM; in test [4], 78 µM; in test [5], 35 µM; in test [6], 30 µM.
For `COC(=O)[C@@]1(C)CC[C@@H]2C3=C1CC[C@@H](C)[C@]3(C)C[C@@H]1c3cc(C)ccc3N[C@H]21`, the GI50 came to 32 µM in test [1]; 18 µM in test [2]; 27 µM in test [3]; 15 µM in test [4]; 23 µM in test [5]; 23 µM in test [6].
Turning to `COC(=O)[C@@]1(C)CC[C@@H]2C3=C1CC[C@@H](C)[C@]3(C)C[C@@H]1c3cc(Cl)ccc3N[C@H]21`, the GI50 in test [1] is 48 µM; in test [2], 23 µM; in test [3], 35 µM; in test [4], 28 µM; in test [5] it was 28 µM; in test [6], 38 µM.
Take `COC(=O)[C@@]1(C)CC[C@@H]2C3=C1CC[C@@H](C)[C@]3(C)C[C@@H]1c3cc(F)ccc3N[C@H]21`: the GI50 in test [1] turned out to be 32 µM; in test [2], 20 µM; in test [3], 25 µM; in test [4], 18 µM; in test [5] it was 27 µM; in test [6] it was 27 µM.
For the compound `COC(=O)[C@@]1(C)CC[C@@H]2C3=C1CC[C@@H](C)[C@]3(C)C[C@@H]1c3cc(OC)ccc3N[C@H]21`, the GI50 in test [1] turned out to be 25 µM; in test [2], 20 µM; in test [3], 22 µM; in test [4], 15 µM; in test [5], 19 µM; in test [6] it was 25 µM.
With `COC(=O)[C@@]1(C)CC[C@@H]2C3=C1CC[C@@H](C)[C@]3(C)C[C@@H]1c3cccc(C)c3N[C@H]21`, the GI50 in test [1] was determined as 43 µM; in test [2] it was 22 µM; in test [3], 30 µM; in test [4], 32 µM; in test [5], 29 µM; in test [6], 31 µM.
For `COC(=O)[C@@]1(C)CC[C@@H]2C3=C1CC[C@@H](C)[C@]3(C)C[C@@H]1c3cccc(Br)c3N[C@H]21`, the GI50 in test [1] came to 54 µM; in test [2], 22 µM; in test [3], 42 µM; in test [4] it was 40 µM; in test [5], 37 µM; in test [6], 44 µM.
On to `COC(=O)[C@@]1(C)CC[C@@H]2C3=C1CC[C@@H](C)[C@]3(C)C[C@@H]1c3cccc(Cl)c3N[C@H]21`, for which the GI50 worked out at 67 µM in test [1]; 31 µM in test [2]; 54 µM in test [3]; 52 µM in test [4]; 50 µM in test [5]; 49 µM in test [6].
Take `COC(=O)[C@@]1(C)CC[C@@H]2C3=C1CC[C@@H](C)[C@]3(C)Cc1c2[nH]c2ccc(Br)cc12`: the 50% growth inhibitory concentration (GI50) in test [1] amounted to 22 µM; in test [2], 14 µM; in test [3], 17 µM; in test [4] it was 16 µM; in test [5], 21 µM; in test [6], 12 µM.
With `COC(=O)[C@@]1(C)CC[C@@H]2C3=C1CC[C@@H](C)[C@]3(C)Cc1c2[nH]c2c(C)cccc12`, the 50% growth inhibitory concentration (GI50) worked out at 22 µM in test [1]; 12 µM in test [2]; 16 µM in test [3]; 13 µM in test [4]; 23 µM in test [5]; 16 µM in test [6].
With `COC(=O)[C@@]1(C)CC[C@@H]2C3=C1CC[C@@H](C)[C@]3(C)Cc1c2[nH]c2c(Br)cccc12`, the GI50 came out at 37 µM in test [1]; 18 µM in test [2]; 35 µM in test [3]; 26 µM in test [4]; 31 µM in test [5]; 26 µM in test [6].
As for `COC(=O)[C@@]1(C)CC[C@@H]2C3=C1CC[C@@H](C)[C@]3(C)Cc1c2[nH]c2c(Cl)cccc12`, the GI50 in test [1] worked out at 21 µM; in test [2], 12 µM; in test [3] it was 21 µM; in test [4], 16 µM; in test [5], 21 µM; in test [6], 17 µM.

The values above are taken from ChEMBL document CHEMBL3112463, “Synthesis and biological activity of polyalthenol and pentacyclindole analogues” (2014).
